# Experimental data pooled from the literature.
# Lines come from different studies, so protocols differ.
# Target: Casein kinase I isoform delta (CSNK1D, Homo sapiens, UniProt P48730)
SMILES,test,setting,measurement,value
Cc1nccc(COC(=O)N2C[C@@H]3[C@@H](CNC(=O)c4ccc5[nH]nnc5c4)[C@@H]3C2)n1,"cell-free assay, competition with immobilised ligand",1 µM,remaining binding,97%
CS(=O)(=O)Nc1cccc(-c2csc(NC(=O)CSc3nc4nccnc4c(=O)n3CCc3ccccc3)n2)c1,"enzyme activity, inhibitor",10 µM,inhibition,10%
CC(=O)N1CCC(c2ccc(C(=O)NC3=NCCN3)cc2C(F)(F)F)CC1,"cell-free assay, competition with immobilised ligand",1 µM,remaining binding,100%
O=C(Cc1cccc(Cl)c1)Nc1nc2ccccc2s1,cell-free assay,10 µM,inhibition,> 60%
COc1cc2c(N3CCN(C(=O)Nc4ccc(OC(C)C)cc4)CC3)ncnc2cc1OCCCN1CCCCC1,cell-free assay,0.5 µM,remaining signal,90.9%
CCN(CC)c1ccc(C2=NNC(=O)CC2C)cc1[N+](=O)[O-] (stereo not shown),"enzyme activity, inhibitor",10 µM,remaining activity,109%
O=C1CCc2cc(Nc3cc(OC4CCOCC4)c([N+](=O)[O-])cc3Cl)ccc2N1,"cell-free assay, competition with immobilised ligand",1 µM,remaining binding,90%
CCCS(=O)(=O)Nc1ccc(F)c(C(=O)c2c[nH]c3ncc(-c4ccc(Cl)cc4)cc23)c1F,"enzyme activity, inhibitor",1 µM,inhibition,< 10%
Nc1cnc(N2CCc3cc(S(=O)(=O)Nc4c(F)cc(Cl)cc4F)cc(N4CCCC4=O)c32)nc1,"cell-free assay, competition with immobilised ligand",1 µM,remaining binding,98%
COc1cc2ncnc(Nc3ccc(F)c(Cl)c3)c2cc1OCCCN1CCOCC1,cell-free assay,0.5 µM,remaining signal,90.4%
COc1cc(/C=C/C(=O)CC(=O)/C=C/c2ccc(O)c(OC)c2)ccc1O,"enzyme activity, inhibitor",1 µM,activity vs control,105%
COc1cc(Nc2cnc(C#N)c(O[C@H](C)CN(C)C)n2)ncc1-c1cnn(C)c1,"enzyme activity, inhibitor, radiometric",10 µM,remaining activity,22%
CS(=O)(=O)CCNCc1ccc(-c2ccc3ncnc(Nc4ccc(OCc5cccc(F)c5)c(Cl)c4)c3c2)o1,cell-free assay,0.5 µM,remaining signal,91.2%
Cc1nc(N2CC[C@@H](O)C2)ncc1-c1cc(C(F)(F)F)cc2[nH]ncc12,"cell-free assay, competition with immobilised ligand",1 µM,remaining binding,95%
FC(F)(F)Oc1cccc(-c2cnc3ccc(-c4ccncc4)nn23)c1,"enzyme activity, inhibitor, radiometric",1 µM,activity vs control,100%
CO[C@@H](C)c1c(Nc2ccc([C@H](N(C)C(=O)C3CCS(=O)(=O)CC3)C(F)(F)F)cc2)cnc2cc(Cl)nn12,"cell-free assay, competition with immobilised ligand",1 µM,remaining binding,88%
COc1cc2c(Nc3ccc(Br)cc3F)ncnc2cc1OCC1CCN(C)CC1,cell-free assay,0.5 µM,remaining signal,94.4%
CO[C@H]1CC[C@H](CNc2ccc(S(=O)(=O)NC(=O)c3ccc(N4CCN(CC5=C(c6ccc(Cl)cc6)CC(C)(C)CC5)CC4)cc3Oc3cnc4[nH]ccc4c3)cc2[N+](=O)[O-])CC1,"cell-free assay, competition with immobilised ligand",1 µM,remaining binding,93%
CC(C)(C)c1nc(-c2cccc(NS(=O)(=O)c3c(F)cccc3F)c2F)c(-c2ccnc(N)n2)s1,"enzyme activity, inhibitor, radiometric",1 µM,remaining activity,81%
CCCOc1ccc([C@H]2[C@H](C(=O)O)[C@@H](c3ccc4c(c3)OCO4)CN2CC(=O)Nc2c(CC)cccc2CC)cc1,"cell-free assay, competition with immobilised ligand",1 µM,remaining binding,80%
COc1cc2ncnc(Nc3ccc(Oc4ccccc4)cc3C)c2cc1OC,"enzyme activity, inhibitor",1 µM,inhibition,0%
CN1CC(Oc2cnc(C#N)cc2-c2ccn3nc(NC(=O)C4CC4)cc3c2)C1,"enzyme activity, inhibitor",1 µM,inhibition,-20%
CCCOc1ccc(OC)c(F)c1C(=O)c1ccc(C(=O)N[C@@H]2CNC[C@H]2NC(=O)c2ccc3[nH]ncc3c2)cc1,"enzyme activity, inhibitor",10 µM,remaining activity,43%
Cc1ccc(C(=O)Nc2ccc(CN3CCN(C)CC3)c(C(F)(F)F)c2)cc1C#Cc1cnc2cccnn12,enzyme activity,23.5 nM,remaining activity,100%
O=C(Nc1cnn(-c2csc(C(=O)NC3COC3)c2)c1)Nc1c(F)cccc1Cl,"enzyme activity, inhibitor",5 µM,remaining activity,117%
